Assay: Toxicity liver stage against HepG2, at 10uM
Type: cell-based
Parameters: test concentration 10 uM, cell line HepG2-A16-CD81EGFP
Conditions: human, HepG2-A16-CD81EGFP cells; read-out: INHIBITION
In short: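 Uninfected HepG2-A16-CD81EGFP cells, 3 × 10^3 per well, 1536-well, plated on prespotted compound at 10 μM final, parasite-free screening media added to match infected plates; puromycin 10 μM positive, DMSO 0.5% negative; run in parallel with 48 h PbLuc assay at 37 °C, 5% CO2; viability by CellTiter-Glo luminescence, normalized to controls.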

Row | SMILES | cytotoxicity at 10 µM [%]
1 | CCOC(=O)c1cnn(-c2cc(Oc3cccc(C)c3)ncn2)c1N | 16.9
2 | Cn1c(CN2CCOC[C@H]2c2nc(C(C)(C)C)co2)nc2ccccc21 | 4.78
3 | CS(=O)(=O)NC[C@H]1Cn2c(-c3ccc(F)cc3)cnc2CO1 | -7.47
4 | CCOc1ccc(C(=O)Nc2c(C)nc3ccc(Cl)cn3c2=O)cc1 | -4.31
5 | CCN1C(=O)C(C#N)=C(C)/C(=C/C2=Cc3ccccc3OC2)C1=O | -40.9
6 | COc1cc(OC)cc(C(=O)Nc2ncnc3c2CCC3)c1 | -179
7 | CCN1CC[C@]2(CN(C(=O)[C@H]3CCCO3)C[C@H]2c2ccccc2)C1=O | 5.98
8 | COCCNC(=O)c1sccc1N(C)S(=O)(=O)c1ccc(Cl)cc1 | 6.33
9 | CCCN(CCC)c1ncc(S(=O)(=O)c2ccccc2)c(N)n1 | -2.26
10 | CCn1ncc(Cn2cc(Cl)c(N)n2)c1C | -8.55
11 | Cc1cc(C(=O)N(C)Cc2cccs2)nc(N2CCCCC2)n1 | 17.5
12 | CC(C)c1cc(C(=O)NCCN2CCOCC2)nc(N2CCCC2)n1 | 8.82
13 | c1ccc(N2CCN(Cc3cnc(C4CCCCO4)nc3)CC2)nc1 (stereo not given) | -3
14 | CCc1cc(C(F)(F)F)c2c(C3CCN(C(=O)COC)CC3)noc2n1 | 14
15 | O=C(Cc1ccccn1)N1CCc2c(O)nc(-c3cnccn3)nc2C1 | -27
16 | Cc1cccc(CN2CCCC2c2cccc(CCC(=O)O)n2)c1 (stereo not given) | -12.6
17 | Cc1cncc(CN2C[C@@H](O)[C@H](Oc3ccccc3)C2)c1 | 0.442
18 | O=C(C1CCCC1)N1CCC(c2n[nH]c3nccnc23)CC1 | 0.165
19 | CC(=O)N1CCCC1c1cc(N2CCN(CC(C)(C)C)CC2)cc(C)n1 (stereo not given) | -6.41
20 | Cn1nc(C2CCCNC2)c2c(C(=O)NC3CC3)cc(C3CC3)nc21 (stereo not given) | 14.5
21 | Cc1ccc(CN2CCCC23Cc2ccccc2CNC3=O)cc1 (stereo not given) | 8.82
22 | Cc1ccc(-c2nc(CC(=O)N3CCCC(NC(=O)C(C)C)C3)cs2)o1 (stereo not given) | -50.5

Row | SMILES | cytotoxicity at 10 µM [%]
23 | OCC(CO)Nc1nc(C(F)F)nc2ccccc12 | 6.96
24 | CCc1noc(CN2CCN(C(=O)Cc3ccc(F)cc3)CC2)n1 | 10.4
25 | CCOc1nnc(CN2CCN(CCOC)C(C)C2)s1 (stereo not given) | -11.1
26 | O=C(c1cc(C2CC2)nc2onc(-c3ccccc3)c12)N1CCOCC1 | -40.5
27 | O=C(CCC1CCCO1)NCCN1CCCCC1 (stereo not given) | -3.79
28 | CN(c1ncc(S(N)(=O)=O)s1)C1CCC1 | 4.13
29 | COCCNc1ccccc1CNC(=O)NCc1cnc(C)s1 | 10.6
30 | CCc1noc(CS(=O)(=O)C(C)c2nc(C3CC3)no2)n1 (stereo not given) | 11.3
31 | O=C(c1ccc2nccn2c1)N1CCCC1c1noc(C2CC2)n1 (stereo not given) | -4.68
32 | CN(C)c1cc(CNCc2cccc3c2OCCO3)ccn1 | 3.57
33 | COCCNC(=O)CN(C)Cc1ccc(F)cc1Cl | -1.02
34 | Cc1cc(CNC(=O)NCc2ccccc2N2CCOCC2)no1 | 1.15
35 | CCC(C)NC(=O)c1nnn(-c2cccc3c2CCN(C)C3)c1C (stereo not given) | -6.39
36 | CNC(=O)CS(=O)(=O)Cc1ccc(OC)c(F)c1 | -6.7
37 | CN(Cc1ccccc1)CC(C)(C)NC(=O)c1ccc(C(N)=O)cn1 | -0.616
38 | O=S1(=O)CCC(CNS(=O)(=O)N2CCc3ccccc3C2)C1 (stereo not given) | -10.7
39 | COc1ccc(CN2CCC(C(N)=O)CC2)cc1SC(F)(F)F | -20.3
40 | CCOc1cc(C(=O)N(C)C)ccc1NC(=O)C(C)c1ccsc1 (stereo not given) | 5.61
41 | CN(Cc1ccc([S+](C)[O-])cc1)c1cncc(Cl)n1 (stereo not given) | -10.6
42 | Cc1nc(SC2CCN(c3sccc3C#N)C2=O)oc1C (stereo not given) | -4.92
43 | N#CC1(NC(=O)c2ccc(F)c(Br)c2)CCSC1 (stereo not given) | -7.08
44 | CCCNC(=O)C1CCN(CC(O)c2ccc(C(F)(F)F)cc2)CC1 (stereo not given) | 2.68

Row | SMILES | cytotoxicity at 10 µM [%]
45 | CC(C)c1noc(CCC(=O)N2CCSCC2)n1 | -2.99
46 | COc1cc(C)c(NC(=O)NCCn2cccc2)cc1OC | 0.414
47 | O=C(CNc1cccc(S(=O)(=O)C(F)F)c1)NCc1ccco1 | -40.5
48 | CCC(CC)c1nnc(NC(=O)N2CCCC(NC(C)=O)C2)s1 (stereo not given) | 5.9
49 | Cc1ccc2cc(C(=O)N3CCC(O)(C(F)(F)F)CC3)ccc2n1 | -54.7
50 | Cn1cc(C(=O)N2CCOc3ccccc32)ccc1=O | 13
51 | CCN(C(=O)COC)C(c1cccnc1)c1ccc2c(c1)CCO2 (stereo not given) | -12.4
52 | CN1CC[C@]2(CN(CC3CC3)C[C@H]2c2ccccc2)C1=O | 3.15
53 | COCC1c2nnn(C)c2CCN1C(=O)CCc1cccc(OC)c1 (stereo not given) | -90.4
54 | CCN1C[C@H]2CCN(C(=O)Cc3cccc(OC)c3)CC[C@H]2S1(=O)=O | 9.86
55 | COc1cc(F)ccc1CC(=O)N1CC[C@H]2C(=O)NCCO[C@H]2C1 | -108
56 | COCc1cnc2n1CCN(C(=O)c1oc3ccccc3c1C)C2C (stereo not given) | -104
57 | CCOCc1cnc2n1CCN(C(=O)c1cccc3c1OCCO3)C2C (stereo not given) | -98.2
58 | Cc1cnc(C(=O)N2CCN3C[C@H](OCc4cccnc4)C[C@H]3C2)cn1 | -59.7
59 | O=C(C1CCOC1)N1CCC2(CCN(Cc3nccs3)CC2)CC1 (stereo not given) | -73.3
60 | O=C(c1ccoc1)N1CC[C@@H]2O[C@@H](COCc3ccncc3)CC[C@@H]21 | -80.4
61 | c1cc(CN2CCOCC3(CCN(C4CCOCC4)C3)C2)ccn1 (stereo not given) | 0.866
62 | O=C1NC2(CCNCC2)CC1c1cccnc1 (stereo not given) | 1.77
63 | c1cncc(-c2nc(C3CC3)ncc2-c2ccnc(N3CCCC3)n2)c1 | -2.5
64 | CC(C)CC(=O)N1CC(=O)c2sc(Nc3ccc(F)cc3)nc2C1 | -2.28
65 | Cc1nc2sccn2c1C(=O)N1CCc2c(nc(N(C)C)[nH]c2=O)C1 | 5.06
66 | CC(C)N(C)C(=O)C1CCC(=O)N(CCc2cccc(F)c2)C1 (stereo not given) | -4.57

Row | SMILES | cytotoxicity at 10 µM [%]
67 | CSc1nnc(CC2CCN(C(=O)CCc3cccnc3)CC2)n1C | -43.5
68 | CCc1nc2c(c(N3CCOCC3)n1)CCN(C(=O)c1ccon1)CC2 | 10.6
69 | CC(C)N(C(=O)N1CCn2cncc2C1)C(C)C | -12.3
70 | O=C(O)CCc1cc2n(n1)CCCN(C(=O)c1ccc(Cl)s1)C2 | -6.06
71 | CS(=O)(=O)N1CC[C@]2(O)CCN(c3cc(C#N)ccn3)C[C@@H]2C1 | 6.36
72 | CCCC(C)NC1CCN(c2ccc(-n3ccnc3C)cc2)CC1 (stereo not given) | -3.67
73 | C=C(C)COc1cccc(C(=O)NC(C)c2nnn[nH]2)c1 (stereo not given) | -8.32
74 | COc1ccc(Cc2noc(-c3ccc(NC(C)CO)nc3)n2)cc1 (stereo not given) | -3.06
75 | CCc1cc(-c2ccnc3c2ccn3C)nc(N2CCOCC2)n1 | -7.09
76 | COCC(=O)N(Cc1cccc(C)c1)Cc1ccccc1OC | -51.4
77 | O=C(CCN1CCCC1)N1CC[C@@H](c2ccc3ccccc3c2)[C@H](O)C1 | 2.97
78 | O=C(O)C1(Cc2ccc(Cl)cc2)CCN(c2ncccc2F)CC1 | -1.29
79 | Cc1nn(C)cc1-c1ccnc(N(C)Cc2ccoc2)n1 | 23.8
80 | O=C(O)C(c1ccc(Cl)c(F)c1)N1CCN(Cc2ccccn2)CC1 (stereo not given) | 8.09
81 | COc1ccc(C(C)C)cc1C1CC(=O)NCc2nc(N(C)C)sc21 (stereo not given) | -1.22
82 | O=C(Nc1ccccc1Cl)N1CCN(CC2CC2)[C@@H]2CS(=O)(=O)C[C@@H]21 | 2.72
83 | CN(C)CC1(O)CCCN(C(=O)Cc2ccc(Cl)c(Cl)c2)C1 (stereo not given) | 0.355
84 | Cn1ncc(NC(=O)Cn2ccc(-c3ccc(F)cc3)n2)n1 | 1.05
85 | CC(C)[C@H]1COC(=O)N1CC(=O)N1CCCN(C(=O)c2ccoc2)CC1 | 3.38
86 | O=c1[nH]c(NC2CCCC2)nc2nccc(-c3cccs3)c12 | -18.1
87 | CCn1cncc1CNc1ccc(-c2nc(CC(C)C)no2)cn1 | -9.07
88 | CCC(C)N(Cc1cccnc1)Cc1ccc2c(c1)OCCO2 (stereo not given) | -2.83

Row | SMILES | cytotoxicity at 10 µM [%]
89 | Cc1cc(N2CCN(Cc3ccc(-c4cc[nH]n4)o3)CC2)cc(C)n1 | 2.17
90 | CN1CCCC(c2cccc(Cc3ccccc3Cl)n2)C1 (stereo not given) | 1.03
91 | O=C(c1csc(C2CC2)n1)N1CCCCC1Cn1cccn1 (stereo not given) | 0.745
92 | CN1CCCN(C(=O)NCc2cccnc2-n2cccn2)CC1 | -17.9
93 | COc1ccc(CNc2cnn(C)c(=O)c2Cl)cc1 | -3.45
94 | c1cnnc(N2CCCC2CNc2ncnc3ccsc23)c1 (stereo not given) | -8.87
95 | COc1cccc(COCC(O)CN2CC(n3cccn3)C2)c1 (stereo not given) | -8.52
96 | CS(=O)(=O)NCCCN1CCCCC1c1cc2ccccc2[nH]1 (stereo not given) | -10.6
97 | Cc1ccoc1C(=O)NC1CCN(Cc2cccc3c2OCCO3)CC1 | 1.18
98 | CCCc1nnsc1C(=O)N1CCN(CC(C)O)CC1 (stereo not given) | -5.3
99 | CCOC(=O)N1CCN(c2nc(NC3CC3)c3ccccc3n2)CC1 | -0.529
100 | COCC(=O)N(C)Cc1nc(N2CCCC2)ncc1-c1ccncc1 | 12.3
101 | CN(C)C(=O)NCc1ncn2c1CN(Cc1cccs1)CCC2 | 8.07
102 | Cc1cnc(N2CCOC3(CCCN(C)C3)C2)nc1 (stereo not given) | 8.25
103 | Fc1cccc(-c2nnn3c2COC(CNCc2ccsc2)C3)c1 (stereo not given) | -1.52
104 | CCn1cc2c(n1)CN(Cc1sccc1C)CC2COCC1CC1 (stereo not given) | -57.3
105 | CC[C@@H]1N(Cc2ccsc2)CCC[C@]12CCC(=O)N2CCOC | 7.36
106 | COCCN1CCC(c2nc3ccc(N4CCCC4)cn3n2)CC1 | 11.8
107 | Cn1cc(N2C(=O)CC[C@@H]3[C@H]2CCN3C(=O)c2cscn2)cn1 | -81.5
108 | COCCN1CCc2cc(C(=O)NCC3CC3)c(NC(C)C)nc2CC1 | 73.6
109 | Cc1cccc(CNC2CC3(CCN(CCO)CC3)c3ccccc32)n1 (stereo not given) | -110
110 | Cc1cccc(CN2CC[C@H]3[C@H]2CCN3Cc2cnn(C)c2)n1 | 8.67

— ChEMBL document CHEMBL4513216, “Probing the Open Global Health Chemical Diversity Library for Multistage-Active Starting Points for Next-Generation Antimalarials” (ACS Infect Dis, 2020)
